The series concerns MS2 coat protein. The experiment in a line: apparent Kd, MS2 coat protein; higher = weaker binding; RNA-MaP array; FMN 200 µM where present. In short, it runs like this: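 Designs were transcribed by stalled E. coli RNA polymerase on Illumina sequencing-chip clusters. They were titrated with SNAP-549-labelled MS2 coat protein from 0.7 or 1.5 nM, doubling to 3 µM, in 100 mM Tris-HCl pH 7.5, 80 mM KCl, 4 mM MgCl2, BSA, DTT, yeast tRNA and Tween-20, without and then with constant ligand. The apparent Kd is the median of filtered per-cluster fits after normalisation of green signal to red-channel RNA signal and control-cluster median Fmax.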

Where [1] appears, read: designed as: OFF switch for flavin mononucleotide, no ligand.
[2] abbreviates: ligand present: flavin mononucleotide, designed as: OFF switch for flavin mononucleotide.
[3] abbreviates: designed as: ON switch for flavin mononucleotide, no ligand.
Setting [4] is: ligand present: flavin mononucleotide, designed as: ON switch for flavin mononucleotide.

As a reminder, the apparent Kd is the concentration giving half-maximal binding under the conditions of the assay. Take “CUCUUGGCAGGAUAUGCAAUUUUAGACAUGAGGAUCACCCAUGUGAUCAUUCCAUAUUAUGCAGAAGGGCCUAAAC”: the “apparent Kd” value runs as follows: under setting [1], 0.0482 µM; under setting [2], 0.32 µM.

On to “UCCUGAUCGAGAGGUAGGAGUGGUAGAAGGCGACCGGUGCCAGAUGACAUGAGGAUCACCCAUGUCGAGGAUAUACCACAGAAU”, for which the “apparent Kd” value runs as follows: under setting [1], 0.00703 µM; under setting [2], 0.0123 µM.

As to “UGUUGUAUUACAGGAUAUCUAUUAUUUUUUUUUAGAGAAGGGUAUUCACAUGAGGAUCACCCAUGUAUAUACGAGGAAGUUGUG”, the “apparent Kd” value worked out at 0.0598 µM under setting [3] and 0.062 µM under setting [4].

“UGUGUUAUCGGAGGAUAUCGAUAUCAAACAUGAGGAUCACCCAUGUUGAGGAUCACCCAUGUCCACGAGAAGGCCGGCGUACUC”: the “apparent Kd” value was determined as 0.0238 µM under setting [3] and 0.0241 µM under setting [4].

Regarding “GUCGGAAACGACAAAAGUAUGGAUCCAGAAGGUAUGAAACAUGAGGAUCACCCAUGUCAAAGACAUGAGGAUAUGGAUCCAUAC”, the “apparent Kd” value runs as follows: under setting [3], 0.0324 µM; under setting [4], 0.00954 µM.

As for “AACGGUGGGUAGGAUAUCCGGUUCUAGUUGCCAGGAGAAGGGCCCACAUGAGGAUCACCCAUGUGGGUGGGCUC”, the “apparent Kd” value by setting is: under setting [1], 0.0477 µM; under setting [2], 0.0261 µM.

On to “UGUCGGAGCAGAGGAUAUUACAUGAGGAUCACCCAUGUAUGAACCAAUAGCUGGAAACAGCAAUGUCAGAAGGCUGCUCCGACA”, for which the “apparent Kd” value reads like this: under setting [1], 0.005 µM; under setting [2], 0.00506 µM.

In the case of “GCUCGAUGCGCUGAGCACAUGAGGAUCACCCAUGUAAAAUGUCAGGAUAUUUACGUGCUUUAUGUAGAGAAGGGACUAUCGAGC”, the “apparent Kd” value by setting is: under setting [3], 0.0605 µM; under setting [4], 0.0241 µM.

Turning to “GUGCACACUCGAGGAUAUCGGAGAGUACUCCUUCGAGAAGGCGAUUCGUGCCGUGUUAUUCUGGACAUGAGGAUCACCCAUGUG”, the “apparent Kd” value was found to be 0.125 µM under setting [3] and 0.0399 µM under setting [4].

Take “AAUUGUCGUGAGGAUAUGUACGUUUUAGUAACGACAGAAGGCAUGACAUGAGGAUCACCCAUGUUGUAAUCUGG”: the “apparent Kd” value runs as follows: under setting [1], 0.082 µM; under setting [2], 0.429 µM.

As to “CAUUUGUGAGGAUAUCAGGUGUGCUAGCGUACUGGUACAUCUGAGAAGGCACAUGAGGAUCACCCAUGUUUCUU”, the “apparent Kd” value under setting [2] stood at 0.0433 µM.

For “UCUCUGCGAGGAUAUACGUUUGCGCGCUUUCGUUUGCGCGUACAUGAGGAUCACCCAUGUAGAAGGCGCGUUUC”, the “apparent Kd” value is, setting by setting: under setting [1], 0.0132 µM; under setting [2], 0.0141 µM.

For “UUAUGAUAGAUAGGAUAUACAAUGGAUUAAGAAGUAGAAGGAUCAAGUGGGAAAUGAACAUGAGGAUCACCCAUGUAAUAGGUU”, the “apparent Kd” value reads like this: under setting [3], 0.127 µM; under setting [4], 0.0835 µM.

As to “CUUUCGUGAGGAUAUCAGUAGUAAAUAAAUAAAAUUACUACUGAGAAGGCACAUGAGGAUCACCCAUGUUCCUC”, the “apparent Kd” value turned out to be 0.0236 µM under setting [1] and 0.144 µM under setting [2].

Take “GAACGUAAAGAGAAGGGCUACUGGUUGAAACCUGCGGCCUCUGGAACAUGAGGAUCACCCAUGUAGCAGGAUAUCUUUGCAUUA”: the “apparent Kd” value is 0.146 µM under setting [1] and 0.0189 µM under setting [2].

For the sequence “UGUUGUAUUACAGGAUAUCUAUUAUUUUUAAUUAGAGAAGGGUAUUCACAUGAGGAUCACCCAUGUAUAUACGAGGAAGUUGUG”, the “apparent Kd” value runs as follows: under setting [3], 0.0352 µM; under setting [4], 0.0358 µM.

“UGGGUAAGUGUAGGAUAUUUAUAUUAAUAGUAUGGAGAAGGACAUGAGGAUCACCCAUGUACAGGAAGUUGCCCAUUUCCUCUC”: the “apparent Kd” value by setting is: under setting [1], 0.579 µM; under setting [2], 0.495 µM.

For the sequence “ACAUGAUAUGUAGGAUAUCACAUUAAUUGAUUAAUAUAUCAAUAUAGAAUUUGAGAAGGACAUUUACAUGAGGAUCACCCAUGU”, the “apparent Kd” value is 0.0107 µM under setting [1] and 0.00871 µM under setting [2].

As to “UCGCCAGGUACAGGAUAUGUGGAUCGGUCAAGUAACUCGCCGAACAUGAGGAUCACCCAUGUAUCACAGAAGGGUGCCUCAAAG”, the “apparent Kd” value runs as follows: under setting [3], 0.223 µM; under setting [4], 0.0109 µM.

For the sequence “AUGCUUCACACAGGAUAUACAUGAGGAUCACCCAUGUGUCCUCCGUAGCUGACACGAGCUACGCUGUAGAAGGGUGUGAAGCAU”, the “apparent Kd” value turned out to be 0.234 µM under setting [1] and 0.223 µM under setting [2].

For “UGCGUACAAGCAAACAUGAGGAUCACCCAUGUGGUCUUAUGCGAGGAUAUCGGGAAGGAGGAUUCCGAGAAGGUGCGGUGAGCC”, the “apparent Kd” value came to 0.0314 µM under setting [3] and 0.0265 µM under setting [4].

As for “GGGUACAUCGGAGGAUAUCAUGUAAAUACAUGAGGAUCACCCAUGUCGAUGGAGACAUCGGAGAUUGAGAAGGCCGAAGUACCG”, the “apparent Kd” value runs as follows: under setting [3], 0.214 µM; under setting [4], 0.00899 µM.

With “AAAAAACAAGGAUAUACGAAGGAUGGUUAUCUUAAUUUUUGACAUGAGGAUCACCCAUGUAGAAGGUGUUAAAA”, the “apparent Kd” value under setting [1] turned out to be 0.0379 µM and the “apparent Kd” value under setting [2] stood at 0.0762 µM.

For the sequence “UUGCGGUAGGAGAAGGACAGAGGCGGAAACACAUACAUGAGGAUCACCCAUGUAGGAUAUCCUACCUAACGCGGACUCCUCCAG”, the “apparent Kd” value was determined as 0.00585 µM under setting [1] and 0.00643 µM under setting [2].

On to “UUUUUUCCUCAUGUACAUGAGGAACAUGAGGAUCACCCAUGUAGAAGGAUUUCCCUUAAAUUAAGAUAGGAUAUACAUAUAUUU”, for which the “apparent Kd” value under setting [1] was 0.087 µM and the “apparent Kd” value under setting [2] amounted to 0.0705 µM.

On to “UUUGUUUAUGCAGGAUAUUGUAUUUUAUUACAUCAAGAAGGGCAUUACAUGAGGAUCACCCAUGUUAUCUUAUGGUUAACUAGU”, for which the “apparent Kd” value under setting [1] is 0.0208 µM and the “apparent Kd” value under setting [2] came to 0.0213 µM.

Consider “UGACCCAUGACAUGAGAUGACAUGAGGAUCACCCAUGUUUACAAGGAUAUGUUGGUCAAAGGUCGGCAGAAGGUGUAAUGGGAU”, for which the “apparent Kd” value under setting [1] is 0.049 µM and the “apparent Kd” value under setting [2] is 0.128 µM.

For the sequence “GGAUCACAAAGUGAUCCAAUACGAACAUGAGGAUCACCCAUGUAGGAUAUGCUACUCAAAGAGUAGCAGAAGGACAUGUGCCUU”, the “apparent Kd” value by setting is: under setting [1], 0.0354 µM; under setting [2], 0.296 µM.

Take “GCGUAACAUGAGGAUCACCCAUGUACCCGAGAAUUCGGGUGUAGAAGGGUGACCGGUCGUUUGGCACAGGAUAUACACGCUGUG”: the “apparent Kd” value under setting [3] stood at 0.0371 µM and the “apparent Kd” value under setting [4] is 0.0115 µM.

Consider “AUAUAUAUAUCAGGAUAUGGACAGGCCUGUCCGUAUUGAGACAGUAACAUGAGGAUCACCCAUGUCCAGAAGGGAUCUAUAUAU”, for which the “apparent Kd” value reads like this: under setting [1], 0.0405 µM; under setting [2], 0.0494 µM.

Consider “CGACAUUUAGGAUAUACGGUUAUUGAGGUUUUUGUUAGUCGACAUGAGGAUCACCCAUGUAGAAGGAAAUGAGU”, for which the “apparent Kd” value reads like this: under setting [1], 0.0346 µM; under setting [2], 0.0494 µM.

As for “CGAUAUGAUGCAGGAUAUCUAUCUUGAAUGAGGAGAGAAGGGCAAACCGAGACAUAAGCCUUAUUACAUGAGGAUCACCCAUGU”, the “apparent Kd” value is 0.0104 µM under setting [1] and 0.00938 µM under setting [2].

Take “AAGACAAAUGUAGGAUAUGCGUGGCGAAGCUAUGCAGAAGGACAUGAGGAUCACCCAUGUCUUAGCGUCUGCGUACAGAUGCUA”: the “apparent Kd” value is, setting by setting: under setting [1], 0.0167 µM; under setting [2], 0.0209 µM.

With “AAUUAAUUAAUACAUGAGGAUCACCCAUGUAAUUAUUAGAUCAAGGAUAUCAGCUCGAUUAGAGCUGAGAAGGUGAUCACAUGU”, the “apparent Kd” value by setting is: under setting [3], 0.412 µM; under setting [4], 0.102 µM.

With “AUUUAUGGCCAGAAGGACAUGAGGAUCACCCAUGUAGGAUAUGGACGAUUUUGCUCGGUGGUUCGUUUAGGAAGCACCGGUGGU”, the “apparent Kd” value came to 0.00959 µM under setting [3] and 0.00702 µM under setting [4].

Turning to “UGAACUAUGUAGAAGGCCCAUAUUUAUAUAUAGGGAGGAUAUACAUGAGGAUCACCCAUGUAUAGAGCAAGAGGACUUGUCAGU”, the “apparent Kd” value came out at 0.00634 µM under setting [1] and 0.00707 µM under setting [2].

Values taken from the EternaBench riboswitch data.
